Published values from different studies.
Compare with care: the assays were run in different laboratories.
Cell line: SK-OV-3

SMILES	assay	conditions	quantity	value
COc1ccc(C(=O)/C=C/c2cccc(Cl)c2)cc1S(N)(=O)=O	cell growth or viability, SRB	48 h	GI50	6.2 µM
C#C[C@@]1(O)[C@@H](CO)O[C@@H](n2cc(Cl)c3c(N)ncnc32)[C@@H]1O	cell growth or viability, SRB		GI50	0.119 µM
COc1ccc(C(=O)/C=C/c2ccccc2Br)cc1S(N)(=O)=O	cell growth or viability, SRB	10 µM	inhibition	30%
COc1cc(CNC(=O)CCCC/C=C/C(C)C)ccc1OCc1cn(-c2ccc(C#N)cc2)nn1	cell growth or viability, SRB		IC50	32.5 µM
O=C1Nc2ccccc2C1=NNc1nnc2n1N=C(c1ccccc1)CS2	cell growth or viability, SRB	10 µM	inhibition	11%
COc1cc(-c2ccc(-c3ccc(C(=N)N)nc3)s2)cc(OC)c1OC	cell growth or viability, SRB		GI50	13.1 µM
COc1ccc(C(=O)/C=C/c2c(F)cccc2Cl)cc1S(N)(=O)=O	cell growth or viability, SRB	10 µM	inhibition	73%
O=C(c1cc(Cc2n[nH]c(=O)c3ccccc23)ccc1F)N1CCN(C(=O)C2CC2)CC1	colony formation		IC50	2.63 µM
COc1ccc(C(=O)/C=C/c2ccc(Cl)c(Cl)c2)cc1S(N)(=O)=O	cell growth or viability, SRB	10 µM	inhibition	48%
Cc1ccc(-c2ccc(O)cc2)c(C(=C2C=CC(=O)C=C2)c2ccc(O)cc2)c1C#Cc1ccc(O)cc1	cell growth or viability, MTT	48 h	IC50	18.6 µM
Cc1cc(C)n(C(=S)[S][Au][PH](CCCCCC[PH]([Au][S]C(=S)n2nc(C)cc2C)(c2ccccc2)c2ccccc2)(c2ccccc2)c2ccccc2)n1	cell growth or viability		GI50	0.852 µM
COc1cccc(Oc2ccccc2NC(=O)CNC(=O)c2cccc3ccccc23)c1	cell growth or viability, SRB	48 h	GI50	0.49 µM
C[C@]12CC[C@@H]3c4ccc(O)cc4CC[C@H]3[C@@H]1CC[C@@H]2O	cell growth or viability, ATP luminescence	72 h	EC90	56.8 µM
COc1cc(CNC(=O)CCCC/C=C/C(C)C)ccc1OCc1cn(-c2ccc(C(F)(F)F)cc2)nn1	cell growth or viability, SRB		IC50	10.6 µM
COc1ccc(C(=O)/C=C/c2ccc3ccccc3c2)cc1S(N)(=O)=O	cell growth or viability, SRB	10 µM	inhibition	77%
Cn1ncnc1[C@H]1c2n[nH]c(=O)c3cc(F)cc(c23)N[C@@H]1c1ccc(F)cc1	colony formation		IC50	0.0234 µM
COc1ccc(C(=O)/C=C/c2cccc3ccccc23)cc1S(N)(=O)=O	cell growth or viability, SRB	48 h	GI50	3.7 µM
COc1cc(Nc2nccc(-c3cnn4nc(OC)ccc34)n2)cc(C(F)(F)F)c1	cell growth or viability, ATP luminescence		IC50	0.16 µM
